# Measured values of several laboratories.
# LDHA: L-lactate dehydrogenase A chain (LDHA, Homo sapiens, UniProt P00338)
# MAOA: Amine oxidase [flavin-containing] A (MAOA, Homo sapiens, UniProt P21397)
# Tspo: Translocator protein (Tspo, Rattus norvegicus, UniProt P16257)
# PRMT3: Protein arginine N-methyltransferase 3 (PRMT3, Homo sapiens, UniProt O60678)
SMILES,target,assay,conditions,inhibition [%]
Cc1ccc(Nc2nccc(N(C)c3ccc4c(C)n(C)nc4c3)n2)cc1S(N)(=O)=O,"Ribosomal protein S6 kinase alpha-1 (Rps6ka1, Rattus norvegicus, UniProt Q63531)","enzyme activity, inhibitor",10 µM,41
COC(=O)CN=c1scc(-c2ccccc2)n1-c1ccc(OC)cc1,LDHA,"enzyme activity, inhibitor, fluorescence","100 µM, pH 7.2",49
O=C(c1ccc(Cl)cc1)N(Cc1ccccc1)C1CCCCC1,"Alpha-1A adrenergic receptor (ADRA1A, Homo sapiens, UniProt P35348)",cell-free assay,10 µM,17
O=C(Nc1ccc(C(F)(F)F)cc1)c1cc(Cl)ccc1O,MAOA,"enzyme activity, inhibitor","1 µM, 20 min",82
CC[C@H](C)[C@H](NC(=O)[C@H](CCC(N)=O)NC(=O)[C@H](CC(C)C)NC(=O)[C@H](CCSC)NC(=O)[C@H](CCCCN)NC(=O)[C@H](CO)NC(=O)[C@H](CO)NC(=O)[C@H](CCSC)NC(=O)[C@H](CC(C)C)NC(=O)[C@H](CC(N)=O)NC(=O)[C@@H](NC(=O)[C@@H](NC(=O)[C@H](CO)NC(=O)[C@H](CC(C)C)NC(=O)[C@H](CS)NC(=O)[C@H](CCCNC(=N)N)NC(=O)[C@H](CC(=O)O)NC(=O)[C@H](Cc1c[nH]c2ccccc12)NC(=O)[C@H](Cc1ccccc1)NC(=O)[C@H](C)NC(=O)[C@H](CCC(=O)O)NC(=O)[C@@H](N)CCCCN)C(C)C)[C@@H](C)CC)C(=O)N[C@@H](CC(N)=O)C(=O)N[C@@H](C)C(=O)O,"Cyclin-dependent kinase 5, with p25 (CDK5, Homo sapiens, UniProt Q00535)","enzyme activity, inhibitor, radiometric",100 µM,41
N#Cc1ccc(NC(=O)c2ccc(Cl)cc2)cc1,MAOA,"enzyme activity, inhibitor","1 µM, 20 min",72
Oc1cccc(Nc2nc(-c3ccc(F)cc3F)cs2)c1,Tspo,"ligand displacement, radioligand",10 µM,63
N=C(NCCCSC[C@H]1O[C@@H](n2cnc3c(NCCCc4ccccc4)ncnc32)[C@H](O)[C@@H]1O)NC1CC1,PRMT3,"enzyme activity, inhibitor, fluorescence",10 µM,-8.93
O=C(Nc1ccccc1)c1cc(Cl)ccc1O,MAOA,"enzyme activity, inhibitor","1 µM, 20 min",20
N=C(NCCCSC[C@H]1O[C@@H](n2cnc3c(NCCCc4ccccc4)ncnc32)[C@H](O)[C@@H]1O)NCCCc1ccccc1,PRMT3,"enzyme activity, inhibitor, fluorescence",10 µM,10.4
O=C(Nc1ccc(OC(F)(F)F)cc1)c1cc(Cl)ccc1O,MAOA,"enzyme activity, inhibitor","1 µM, 20 min",74
O=C(OC(C(F)(F)F)C(F)(F)F)N1CCC(CCn2nnc3ccccc32)CC1,"Fatty-acid amide hydrolase 1 (Faah, Rattus norvegicus, UniProt P97612)","enzyme activity, inhibitor",10 µM,47
O=C1N=C(N2CCCCN2)S/C1=C\c1ccc(F)cc1O,"Vasoactive intestinal polypeptide receptor 1 (VIPR1, Homo sapiens, UniProt P32241)","ligand displacement, radioligand",10 µM,11
Cc1ccc(-n2nc(C(C)(C)C)cc2NC(=O)Nc2ccc(OCCN3CCOCC3)c3ccccc23)cc1,"Tyrosine-protein phosphatase non-receptor type 1 (PTPN1, Homo sapiens, UniProt P18031)","enzyme activity, inhibitor",10 µM,18
CN1CC(Oc2cnc(C#N)cc2-c2ccn3nc(NC(=O)C4CC4)cc3c2)C1,"Wee1-like protein kinase 2 (WEE2, Homo sapiens, UniProt P0C1S8)","enzyme activity, inhibitor",1 µM,3
O=C(Nc1cccc(Cl)c1)c1cc(Cl)ccc1O,MAOA,"enzyme activity, inhibitor","1 µM, 20 min",15
CNC(=O)[C@@]12C[C@@H]1[C@@H](n1cnc3c(NC)nc(C#Cc4ccc(Cl)s4)nc31)[C@H](O)[C@@H]2O,Tspo,"ligand displacement, radioligand",10 µM,60 to 70
COC(=O)CN=c1scc(-c2ccccc2)n1-c1ccccc1C,LDHA,"enzyme activity, inhibitor, fluorescence","100 µM, pH 7.2",43
